Laboratory results: ChEMBL document CHEMBL1121702, “A structure-activity relationship study of spirolactones. Contribution of the cyclopropane ring to antimineralocorticoid activity” (J Med Chem, 1981)

Legend:
[1] = target: T1, Mineralocorticoid receptor (Rattus norvegicus) (UniProt P22199); experiment: Displacement of [3H]aldosterone from mineralocorticoid receptor
T1 sequence (whole entry): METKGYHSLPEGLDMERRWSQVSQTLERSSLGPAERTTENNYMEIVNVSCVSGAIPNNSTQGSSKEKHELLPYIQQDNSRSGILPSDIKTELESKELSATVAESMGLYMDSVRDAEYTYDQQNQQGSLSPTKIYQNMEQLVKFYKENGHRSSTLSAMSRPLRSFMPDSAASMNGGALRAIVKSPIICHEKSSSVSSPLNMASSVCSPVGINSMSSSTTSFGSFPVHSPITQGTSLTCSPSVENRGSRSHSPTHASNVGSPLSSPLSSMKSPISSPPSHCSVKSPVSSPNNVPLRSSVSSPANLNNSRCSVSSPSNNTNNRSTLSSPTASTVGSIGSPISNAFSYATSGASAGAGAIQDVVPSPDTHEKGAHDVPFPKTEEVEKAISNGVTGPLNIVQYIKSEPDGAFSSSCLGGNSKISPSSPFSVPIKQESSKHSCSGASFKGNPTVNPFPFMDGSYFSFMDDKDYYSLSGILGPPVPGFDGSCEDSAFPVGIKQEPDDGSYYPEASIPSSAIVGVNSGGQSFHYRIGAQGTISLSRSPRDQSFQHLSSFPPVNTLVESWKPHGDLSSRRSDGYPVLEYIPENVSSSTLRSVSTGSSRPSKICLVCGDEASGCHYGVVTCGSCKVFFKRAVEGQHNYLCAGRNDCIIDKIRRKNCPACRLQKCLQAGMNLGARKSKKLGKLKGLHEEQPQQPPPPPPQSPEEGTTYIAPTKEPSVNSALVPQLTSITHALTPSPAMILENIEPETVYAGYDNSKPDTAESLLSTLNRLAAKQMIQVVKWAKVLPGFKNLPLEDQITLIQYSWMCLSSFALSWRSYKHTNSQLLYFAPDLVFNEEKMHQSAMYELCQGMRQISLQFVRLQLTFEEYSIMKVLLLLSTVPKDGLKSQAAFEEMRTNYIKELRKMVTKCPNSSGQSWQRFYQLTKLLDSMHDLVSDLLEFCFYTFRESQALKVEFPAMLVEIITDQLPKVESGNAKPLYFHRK
Method in brief: (§1)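 Competition binding against [3H]aldosterone at the mineralocorticoid steroid-receptor complex. Each spirolactone competitor was tested at 8 × 10^-8 M, with unlabeled aldosterone at the same concentration as reference. Incubation ran 40 min at 25 °C. Labeled aldosterone still receptor-bound afterwards was measured, and binding affinity was expressed relative to aldosterone.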

[2] = target: T1, Mineralocorticoid receptor (Rattus norvegicus); experiment: Ratio of [3H]aldosterone binding with 8*10e-8 M aldosterone to [3H]aldosterone binding with 8*10e-8 M competitor at Mineralocorticoid receptor; method in brief: as §1

Binding [1] [%]	Relative binding affinity [2]	SMILES
55	0.14	CC12C(=CC(=O)C3CC31)[C@@H]1C[C@@H]1C1C2CCC2(C)C1CCC21CCC(=O)O1 (some centres undefined)
77.6	0.1	CC12C(=CC(=O)C3CC31)[C@H]1CC1C1C2CCC2(C)C1CCC21CCC(=O)O1 (some centres undefined)
31.7	0.25	CC12CCC(=O)C=C1[C@@H]1C[C@@H]1C1C2CCC2(C)C1CCC21CCC(=O)O1 (some centres undefined)
36	0.22	C[C@]12CCC(=O)C=C1CC[C@@H]1[C@@H]2CC[C@@]2(C)[C@H]1CC[C@@]21CCC(=O)O1
53.5	0.15	C[C@]12C=CC(=O)C=C1CCC1C2CC[C@@]2(C)C1CC[C@@]21CCC(=O)O1 (some centres undefined)
66	0.12	CC12CCC(=O)C=C1[C@H]1C[C@H]1C1C2CCC2(C)C1CCC21CCC(=O)O1 (some centres undefined)
7.8	1	C[C@]12CCC(=O)C=C1CC[C@@H]1[C@@H]2[C@@H](O)C[C@]2(C=O)[C@@H](C(=O)CO)CC[C@@H]12
32.2	0.24	CC(=O)S[C@@H]1CC2=CC(=O)CC[C@]2(C)[C@H]2CC[C@@]3(C)[C@@H](CC[C@@]34CCC(=O)O4)[C@H]12
76.6	0.1	CC12C=CC(=O)C=C1C=CC1C2CCC2(C)C1CCC21CCC(=O)O1 (centres undefined)
77	0.1	CC12C=CC(=O)C=C1[C@H]1CC1C1C2CCC2(C)C1CCC21CCC(=O)O1 (some centres undefined)
53	0.15	CC12C=CC(=O)C=C1[C@H]1C[C@H]1C1C2CCC2(C)C1CCC21CCC(=O)O1 (some centres undefined)
60	0.13	C[C@]12CCC(=O)C=C1C=C[C@@H]1[C@@H]2CC[C@@]2(C)[C@H]1CC[C@@]21CCC(=O)O1
